{
  "source": "ChEMBL document CHEMBL2040813",
  "about": "“4-Thiophenoxy-2-trichloromethyquinazolines display in vitro selective antiplasmodial activity against the human malaria parasite Plasmodium falciparum” (Bioorg Med Chem Lett, 2011)",
  "key": {"Plasmodium falciparum": {"tested_on": "Plasmodium falciparum", "test": "Antiplasmodial activity against chloroquine, pyrimethamine, and proguanil-resistant Plasmodium falciparum K1 infected in human A+ erythrocytes after 72 hrs by SYBR Green-I fluorescence-based method", "assay_type": "functional, organism-based", "settings": "K1, 72 h", "how_it_was_run": "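Ring-stage cultures (5% sorbitol synchronised), maintained in A+ human erythrocytes with RPMI/HEPES/NaHCO3/10% A+ serum under 5% O2, 5% CO2. Assay at 2% haematocrit, 1% parasitaemia, graded compound concentrations, 72 h at 37 °C in triplicate. IC50 by nonlinear regression, mean of three independent experiments.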"}, "[1]": {"test": "Cytotoxicity against human HepG2 cells after 72 hrs by MTT assay", "assay_type": "cell-based", "how_it_was_run": "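Cells seeded in RPMI with 10% foetal bovine serum, L-glutamine, penicillin/streptomycin, 37 °C, 6% CO₂; after 24 h, compound dilutions added for 72 h. MTT (5 mg/mL in PBS) added 2 h at 37 °C, formazan dissolved in DMSO, absorbance 570 nm (reference 630 nm). Viability as percent of untreated cells; CC50 from dose–response curve; mean of three independent experiments.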"}, "[2]": {"test": "Selectivity index, ratio of CC50 for human HepG2 cells to IC50 for chloroquine, pyrimethamine, and proguanil-resistant Plasmodium falciparum K1", "assay_type": "functional", "how_it_was_run": "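SI = HepG2 CC50 / K1 IC50. The read-out was MTT for 2 h, formazan dissolved in DMSO, A570 with 630 nm reference. Viability is expressed as % of untreated control, CC50 taken from the dose-response curve. The IC50 is from the SYBR Green K1 assay.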"}, "Toxoplasma gondii": {"tested_on": "Toxoplasma gondii", "test": "Antimicrobial activity against tachyzoites of Toxoplasma gondii expressing PRU-beta-Gal gene infected in HFF after 72 hrs by colorimetric microtiter assay", "assay_type": "functional, organism-based"}},
  "data": [
    {"smiles": "ClC(Cl)(Cl)c1nc(Sc2ccccc2)c2ccccc2n1", "values": [
      {"measurement": "IC50", "setting": "Plasmodium falciparum", "value": 1.9, "unit": "µM"},
      {"measurement": "CC50 at 72 h", "setting": "[1]", "value": 35, "unit": "µM"},
      {"measurement": "Ratio CC50/IC50", "setting": "[2]", "value": 18.4}
    ]},
    {"smiles": "Clc1ccccc1Sc1nc(C(Cl)(Cl)Cl)nc2ccccc12", "values": [
      {"measurement": "IC50", "setting": "Plasmodium falciparum", "value": 2.8, "unit": "µM"},
      {"measurement": "CC50 at 72 h", "setting": "[1]", "value": 26, "unit": "µM"},
      {"measurement": "Ratio CC50/IC50", "setting": "[2]", "value": 9.3}
    ]},
    {"smiles": "Clc1cccc(Sc2nc(C(Cl)(Cl)Cl)nc3ccccc23)c1", "values": [
      {"measurement": "IC50", "setting": "Plasmodium falciparum", "value": 2.2, "unit": "µM"},
      {"measurement": "CC50 at 72 h", "setting": "[1]", "value": 16, "unit": "µM"},
      {"measurement": "Ratio CC50/IC50", "setting": "[2]", "value": 7.3}
    ]},
    {"smiles": "Fc1ccccc1Sc1nc(C(Cl)(Cl)Cl)nc2ccccc12", "values": [
      {"measurement": "IC50", "setting": "Plasmodium falciparum", "value": 2.3, "unit": "µM"},
      {"measurement": "CC50 at 72 h", "setting": "[1]", "value": 28, "unit": "µM"},
      {"measurement": "Ratio CC50/IC50", "setting": "[2]", "value": 12.2}
    ]},
    {"smiles": "Fc1cccc(Sc2nc(C(Cl)(Cl)Cl)nc3ccccc23)c1", "values": [
      {"measurement": "IC50", "setting": "Plasmodium falciparum", "value": 1.9, "unit": "µM"},
      {"measurement": "CC50 at 72 h", "setting": "[1]", "value": 15.5, "unit": "µM"},
      {"measurement": "Ratio CC50/IC50", "setting": "[2]", "value": 8.2}
    ]},
    {"smiles": "Fc1ccc(Sc2nc(C(Cl)(Cl)Cl)nc3ccccc23)cc1", "values": [
      {"measurement": "IC50", "setting": "Plasmodium falciparum", "value": 1.2, "unit": "µM"},
      {"measurement": "CC50 at 72 h", "setting": "[1]", "value": "> 30", "unit": "µM"},
      {"measurement": "Ratio CC50/IC50", "setting": "[2]", "value": ">25"}
    ]},
    {"smiles": "FC(F)(F)c1ccccc1Sc1nc(C(Cl)(Cl)Cl)nc2ccccc12", "values": [
      {"measurement": "IC50", "setting": "Plasmodium falciparum", "value": 2.5, "unit": "µM"},
      {"measurement": "CC50 at 72 h", "setting": "[1]", "value": 28, "unit": "µM"},
      {"measurement": "Ratio CC50/IC50", "setting": "[2]", "value": 11.2}
    ]},
    {"smiles": "FC(F)(F)c1cccc(Sc2nc(C(Cl)(Cl)Cl)nc3ccccc23)c1", "values": [
      {"measurement": "IC50", "setting": "Plasmodium falciparum", "value": 2.2, "unit": "µM"},
      {"measurement": "CC50 at 72 h", "setting": "[1]", "value": 17.5, "unit": "µM"},
      {"measurement": "Ratio CC50/IC50", "setting": "[2]", "value": 8}
    ]},
    {"smiles": "FC(F)(F)c1ccc(Sc2nc(C(Cl)(Cl)Cl)nc3ccccc23)cc1", "values": [
      {"measurement": "IC50", "setting": "Plasmodium falciparum", "value": 1, "unit": "µM"},
      {"measurement": "CC50 at 72 h", "setting": "[1]", "value": 13, "unit": "µM"},
      {"measurement": "Ratio CC50/IC50", "setting": "[2]", "value": 13}
    ]},
    {"smiles": "Cc1ccccc1Sc1nc(C(Cl)(Cl)Cl)nc2ccccc12", "values": [
      {"measurement": "IC50", "setting": "Plasmodium falciparum", "value": 7, "unit": "µM"},
      {"measurement": "CC50 at 72 h", "setting": "[1]", "value": 52, "unit": "µM"},
      {"measurement": "Ratio CC50/IC50", "setting": "[2]", "value": 7.4}
    ]},
    {"smiles": "Cc1cccc(Sc2nc(C(Cl)(Cl)Cl)nc3ccccc23)c1", "values": [
      {"measurement": "IC50", "setting": "Plasmodium falciparum", "value": 1.9, "unit": "µM"},
      {"measurement": "CC50 at 72 h", "setting": "[1]", "value": 35, "unit": "µM"},
      {"measurement": "Ratio CC50/IC50", "setting": "[2]", "value": 18.4}
    ]},
    {"smiles": "Cc1ccc(Sc2nc(C(Cl)(Cl)Cl)nc3ccccc23)cc1", "values": [
      {"measurement": "IC50", "setting": "Plasmodium falciparum", "value": 1.6, "unit": "µM"},
      {"measurement": "CC50 at 72 h", "setting": "[1]", "value": "> 30", "unit": "µM"},
      {"measurement": "Ratio CC50/IC50", "setting": "[2]", "value": ">19"}
    ]},
    {"smiles": "COc1ccccc1Sc1nc(C(Cl)(Cl)Cl)nc2ccccc12", "values": [
      {"measurement": "IC50", "setting": "Plasmodium falciparum", "value": 3.9, "unit": "µM"},
      {"measurement": "CC50 at 72 h", "setting": "[1]", "value": 32, "unit": "µM"},
      {"measurement": "Ratio CC50/IC50", "setting": "[2]", "value": 8.2}
    ]},
    {"smiles": "COc1cccc(Sc2nc(C(Cl)(Cl)Cl)nc3ccccc23)c1", "values": [
      {"measurement": "IC50", "setting": "Plasmodium falciparum", "value": 2, "unit": "µM"},
      {"measurement": "CC50 at 72 h", "setting": "[1]", "value": 12, "unit": "µM"},
      {"measurement": "Ratio CC50/IC50", "setting": "[2]", "value": 6}
    ]},
    {"smiles": "COc1ccc(Sc2nc(C(Cl)(Cl)Cl)nc3ccccc23)cc1", "values": [
      {"measurement": "IC50", "setting": "Plasmodium falciparum", "value": 2.5, "unit": "µM"},
      {"measurement": "CC50 at 72 h", "setting": "[1]", "value": "> 8", "unit": "µM"},
      {"measurement": "Ratio CC50/IC50", "setting": "[2]", "value": ">3.2"}
    ]},
    {"smiles": "Clc1ccc(Sc2nc(C(Cl)(Cl)Cl)nc3ccccc23)c(Cl)c1", "values": [
      {"measurement": "IC50", "setting": "Plasmodium falciparum", "value": 1.5, "unit": "µM"},
      {"measurement": "CC50 at 72 h", "setting": "[1]", "value": 18.2, "unit": "µM"},
      {"measurement": "Ratio CC50/IC50", "setting": "[2]", "value": 12.1}
    ]},
    {"smiles": "Clc1ccc(Sc2ncnc3ccccc23)cc1", "values": [
      {"measurement": "IC50", "setting": "Plasmodium falciparum", "value": 4.4, "unit": "µM"},
      {"measurement": "CC50 at 72 h", "setting": "[1]", "value": 16.7, "unit": "µM"},
      {"measurement": "Ratio CC50/IC50", "setting": "[2]", "value": 3.8}
    ]},
    {"smiles": "FC(F)(F)c1nc(Sc2ccc(Cl)cc2)c2ccccc2n1", "values": [
      {"measurement": "IC50", "setting": "Plasmodium falciparum", "value": "> 15", "unit": "µM"},
      {"measurement": "CC50 at 72 h", "setting": "[1]", "value": "> 15", "unit": "µM"}
    ]},
    {"smiles": "Clc1nc(C(Cl)(Cl)Cl)nc2ccccc12", "values": [
      {"measurement": "CC50 at 72 h", "setting": "[1]", "value": "> 125", "unit": "µM"},
      {"measurement": "Ratio CC50/IC50", "setting": "[2]", "value": ">2.3"}
    ]},
    {"smiles": "C[C@H]1c2cccc(O)c2C(=O)C2=C(O)[C@]3(O)C(=O)C(C(N)=O)=C(O)[C@@H](N(C)C)[C@@H]3[C@@H](O)[C@@H]21.O", "note": "[DOXYCYCLINE]", "values": [
      {"measurement": "IC50", "setting": "Plasmodium falciparum", "value": 5, "unit": "µM"},
      {"measurement": "Ratio CC50/IC50", "setting": "[2]", "value": 4}
    ]},
    {"smiles": "CCc1nc(N)nc(N)c1-c1ccc(Cl)cc1", "note": "[PYRIMETHAMINE]", "values": [
      {"measurement": "IC50", "setting": "Toxoplasma gondii", "value": 0.8, "unit": "µM"}
    ]}
  ]
}
